Source: ChEMBL document CHEMBL4665669, “Novel tertiary sulfonamide derivatives containing benzimidazole moiety as potent anti-gastric cancer agents: Design, synthesis and SAR studies” (Eur J Med Chem, 2019)
Calls of active or inactive are those of the source. No cut-off for these calls is given here.

What was measured:
SGC-7901 [1] = assay: Cell cycle arrest at G2 phase in human SGC-7901 cells assessed as downregulation of CDK1 level at 0.5 to 1.5 umol/L after 48 hrs by Western blot analysis; type: functional, cell-based; conditions: dose micromol/L 0.5-1.5, time 48.0 hrs
Method in brief: (§1)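 Western blot. Cells were treated with compound concentrations or DMSO for 48 h, then lysed, and lysates were denatured, run on SDS-PAGE and transferred to nitrocellulose. After blocking in 5% skimmed milk, membranes were incubated with primary antibodies at 4 °C for 8 h, then secondary antibodies, with ECL detection.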

HGC-27 [2] = assay: Cell cycle arrest at M phase in human HGC-27 cells assessed as upregulation of p-Histone-3 level at 0.5 to 1.5 umol/L after 48 hrs by Western blot analysis; type: functional, cell-based; conditions: dose micromol/L 0.5-1.5, time 48.0 hrs; method in brief: as §1
MGC-803 [3] = assay: Induction of apoptosis in human MGC-803 cells assessed as cleavage of caspase-7 at 0.5 to 1.5 umol/L after 48 hrs Western blot analysis; type: functional, cell-based; conditions: dose micromol/L 0.5-1.5, time 48.0 hrs; method in brief: as §1
[4] = Selectivity index, ratio of IC50 for human GES1 cells to IC50 for human SGC-7901 cells assessed as inhibition of cell proliferation after 48 hrs by MTT assay
Method in brief: (§2)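 Fold selectivity is the IC50 in GES-1 normal gastric epithelial cells divided by the IC50 in the gastric cancer line (HGC-27, MGC-803 or SGC-7901). Both IC50s come from 48 h exposure, MTT (4 h, 37 °C), DMSO solubilisation and 490 nm absorbance, with three independent experiments.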

HGC-27 [5] = assay: Inhibition of Ras/Raf/MEK/ERK signalling pathway in human HGC-27 cells assessed as decrease in MEK1 phosphorylation after 48 hrs by Western blot analysis; type: cell-based; conditions: dose micromol/L 0.5-1.5, time 48.0 hrs
Method in brief: (§3)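 Cells treated with graded concentrations or DMSO for 48 h, then harvested and lysed. Lysates denatured, resolved by SDS-PAGE and transferred to nitrocellulose. Membranes blocked with 5% skimmed milk and probed with primary antibodies at 4 °C for 8 h, then with secondary antibodies. Bands detected by ECL.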

MGC-803 [6] = assay: Inhibition of Ras/Raf/MEK/ERK signalling pathway in human MGC-803 cells assessed as downregulation of c-Myc expression at 0.5 to 1.5 umol/L after 48 hrs by Western blot analysis; type: cell-based; conditions: dose micromol/L 0.5-1.5, time 48.0 hrs; method in brief: as §3
SGC-7901 [7] = assay: Induction of apoptosis in human SGC-7901 cells induction of DNA fragmentation at 0.5 to 1.5 umol/L after 48 hrs by imaging analysis; type: functional, cell-based; conditions: dose micromol/L 0.5-1.5, time 48.0 hrs
MGC-803 [8] = assay: Induction of apoptosis in human MGC-803 cells after 48 hrs by flow cytometry analysis; type: functional, cell-based; conditions: dose micromol/L 0.5-1.5, time 48.0 hrs
MGC-803 [9] = assay: Inhibition of Ras/Raf/MEK/ERK signalling pathway in human MGC-803 cells assessed as decrease in c-Raf phosphorylation after 48 hrs by Western blot analysis; type: cell-based; conditions: dose micromol/L 0.5-1.5, time 48.0 hrs; method in brief: as §3
SGC-7901 [10] = assay: Inhibition of Ras/Raf/MEK/ERK signalling pathway in human SGC-7901 cells assessed as decrease in ERK1/2 phosphorylation after 48 hrs by Western blot analysis; type: cell-based; conditions: dose micromol/L 0.5-1.5, time 48.0 hrs; method in brief: as §3
MGC-803 [11] = assay: Inhibition of colony formation in human MGC-803 cells at 0.5 to 1.5 umol/L after 7 days by crystal violet staining based assay; type: functional, cell-based; conditions: dose micromol/L 0.5-1.5, time 7.0 day
Method in brief: (§4)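 5000 cells per well seeded and held 24 h at 37 °C, 5% CO2, then exposed to graded concentrations (0.5, 1, 1.5 µmol/L). After 7 days the medium was removed and wells were washed twice with PBS. Colonies fixed in 4% paraformaldehyde and stained with 0.1% crystal violet.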

SGC-7901 [12] = assay: Inhibition of Akt/mTOR signalling pathway in human SGC-7901 cells assessed as decrease in AKT phosphorylation at Ser473 residue at 0.5 to 1.5 umol/L after 48 hrs by Western blot analysis; type: cell-based; conditions: dose micromol/L 0.5-1.5, time 48.0 hrs; method in brief: as §3
SGC-7901 [13] = assay: Inhibition of colony formation in human SGC-7901 cells at 0.5 to 1.5 umol/L after 7 days by crystal violet staining based assay; type: functional, cell-based; conditions: dose micromol/L 0.5-1.5, time 7.0 day; method in brief: as §4
SGC-7901 [14] = assay: Induction of apoptosis in human SGC-7901 cells assessed as cleavage of PARP at 0.5 to 1.5 umol/L after 48 hrs Western blot analysis; type: functional, cell-based; conditions: dose micromol/L 0.5-1.5, time 48.0 hrs; method in brief: as §1
HGC-27 [15] = assay: Inhibition of Akt/mTOR signalling pathway in human HGC-27 cells assessed as decrease in mTOR phosphorylation at Ser2448 residue at 0.5 to 1.5 umol/L after 48 hrs by Western blot analysis; type: cell-based; conditions: dose micromol/L 0.5-1.5, time 48.0 hrs; method in brief: as §3
MGC-803 [16] = assay: Cell cycle arrest at M phase in human MGC-803 cells assessed as upregulation of p-Histone-3 level at 0.5 to 1.5 umol/L after 48 hrs by Western blot analysis; type: functional, cell-based; conditions: dose micromol/L 0.5-1.5, time 48.0 hrs; method in brief: as §1
MGC-803 [17] = assay: Inhibition of Ras/Raf/MEK/ERK signalling pathway in human MGC-803 cells assessed as effect on RAS level at 0.5 to 1.5 umol/L after 48 hrs by Western blot analysis; type: cell-based; conditions: dose micromol/L 0.5-1.5, time 48.0 hrs; method in brief: as §3
SGC-7901 [18] = assay: Anticancer activity against human SGC-7901 cells assessed as cell growth at 0.5 to 1.5 umol/L after 48 hrs by MTT assay relative to control; type: functional; conditions: dose micromol/L 0.5-1.5
SGC-7901 [19] = assay: Inhibition of Ras/Raf/MEK/ERK signalling pathway in human SGC-7901 cells assessed as decrease in MEK1 phosphorylation after 48 hrs by Western blot analysis; type: cell-based; conditions: dose micromol/L 0.5-1.5, time 48.0 hrs; method in brief: as §3
MGC-803 [20] = assay: Inhibition of Ras/Raf/MEK/ERK signalling pathway in human MGC-803 cells assessed as decrease in ERK1/2 phosphorylation after 48 hrs by Western blot analysis; type: cell-based; conditions: dose micromol/L 0.5-1.5, time 48.0 hrs; method in brief: as §3
MGC-803 [21] = assay: Induction of apoptosis in human MGC-803 cells assessed as induction of DNA fragmentation at 0.5 to 1.5 umol/L after 48 hrs by imaging analysis; type: functional, cell-based; conditions: dose micromol/L 0.5-1.5, time 48.0 hrs
SGC-7901 [22] = assay: Induction of apoptosis in human SGC-7901 cells assessed as downregulation of XIAP level at 0.5 to 1.5 umol/L after 48 hrs Western blot analysis; type: functional, cell-based; conditions: dose micromol/L 0.5-1.5, time 48.0 hrs; method in brief: as §1
SGC-7901 [23] = assay: Induction of apoptosis in human SGC-7901 cells assessed as upregulation of NOXA level at 0.5 to 1.5 umol/L after 48 hrs Western blot analysis; type: functional, cell-based; conditions: dose micromol/L 0.5-1.5, time 48.0 hrs; method in brief: as §1
HGC-27 [24] = assay: Induction of apoptosis in human HGC-27 cells assessed as cleavage of PARP at 0.5 to 1.5 umol/L after 48 hrs Western blot analysis; type: functional, cell-based; conditions: dose micromol/L 0.5-1.5, time 48.0 hrs; method in brief: as §1
MGC-803 [25] = assay: Induction of apoptosis in human MGC-803 cells assessed as upregulation of NOXA level at 0.5 to 1.5 umol/L after 48 hrs Western blot analysis; type: functional, cell-based; conditions: dose micromol/L 0.5-1.5, time 48.0 hrs; method in brief: as §1
MGC-803 [26] = assay: Cell cycle arrest at G2 phase in human MGC-803 cells assessed as downregulation of Cyclin B level at 0.5 to 1.5 umol/L after 48 hrs by Western blot analysis; type: functional, cell-based; conditions: dose micromol/L 0.5-1.5, time 48.0 hrs; method in brief: as §1
MGC-803 [27] = assay: Anticancer activity against human MGC-803 cells assessed as inhibition of cell proliferation after 48 hrs by MTT assay; type: functional, cell-based
Method in brief: (§5)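 MTT assay with 48 h compound exposure. MTT solution was then added and incubated 4 h at 37 °C, the supernatant discarded and formazan dissolved in DMSO, with absorbance read at 490 nm. IC50 values were calculated from three independent experiments, reported as mean SD.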

MCF7 = assay: Anticancer activity against human MCF7 cells assessed as inhibition of cell proliferation after 48 hrs by MTT assay; type: functional, cell-based; conditions: MCF7, 48 h; method in brief: as §5
[28] = Selectivity index, ratio of IC50 for human GES1 cells to IC50 for human MGC-803 cells assessed as inhibition of cell proliferation after 48 hrs by MTT assay; method in brief: as §2

COc1cc(N(Cc2nc3ccccc3[nH]2)S(=O)(=O)c2ccc(C)cc2)cc(OC)c1OC
Activity (SGC-7901 [1]): Active
Activity (HGC-27 [2]): Active
Activity (MGC-803 [3]): Active
Ratio IC50 [4]: 6.6
inhibition (HGC-27 [5]): Dose-dependent effect
inhibition (MGC-803 [6]): Active
Activity (SGC-7901 [7]): Active
Activity (MGC-803 [8]): Dose-dependent effect
inhibition (MGC-803 [9]): Dose-dependent effect
inhibition (SGC-7901 [10]): Dose-dependent effect
inhibition (MGC-803 [11]): Active
inhibition (SGC-7901 [12]): Active
inhibition (SGC-7901 [13]): Active
Activity (SGC-7901 [14]): Active
inhibition (HGC-27 [15]): Active
Activity (MGC-803 [16]): Active
inhibition (MGC-803 [17]): inactive
fold change (FC) (SGC-7901 [18]): <2
inhibition (SGC-7901 [19]): Dose-dependent effect
inhibition (MGC-803 [20]): Dose-dependent effect
Activity (MGC-803 [21]): Active
Activity (SGC-7901 [22]): Active
Activity (SGC-7901 [23]): Active
Activity (HGC-27 [24]): Active
Activity (MGC-803 [25]): Active
Activity (MGC-803 [26]): Active
Activity (MGC-803 [27]): Dose-dependent effect
IC50 (MGC-803 [27]; MGC-803, 48 h): 1.02 µM
IC50 (MCF7): 5.4 µM
Ratio IC50 [28]: 14.9
